Laboratory results published in publication PMC4539048 (Science translational medicine, 2015).
Converted amounts (≈) assume the structure as drawn. “And” between values parts separate entries of the source, which are not always exact repeats. Equal values may be shown once. Marks after values point to notes of the source that are not given here.

Experiments:
CYP enzymes = experiment: CYP induction in human hepatocytes; format: in vitro ADME
[1] = test system: key CYP enzymes (not individually named); experiment: CYP inhibition in human liver microsomes; format: in vitro ADME
Procedure, shortened: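 Inhibition of CYP isoforms was measured by a substrate-specific approach in human liver microsomes.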

[2] = Protein binding in assay media; format: in vitro ADME; settings: 0.5% Albumax II in RPMI-1640
[3] = Cardiac safety by telemetry in conscious dogs; format: in vivo
[4] = test system: P. falciparum Pf3D7_0087/N9; experiment: P. falciparum SCID mouse 4-day dosing efficacy model; format: in vivo
[5] = test system: Salmonella typhimurium-E. coli; experiment: 5-strain bacterial reverse mutation assay
panel of human kinases = experiment: Panel of human kinases; format: biochemical; settings: University of Dundee
[6] = test system: rabbit cardiac ventricular wedge; experiment: Rabbit cardiac ventricular wedge assay
[7] = test system: P. falciparum gametocytes stages IV–V; experiment: Gametocyte assay stages IV–V; format: cell-based
[8] = Stability in hepatic microsomes and cryopreserved hepatocytes; format: in vitro ADME; settings: across species
[9] = Human pharmacokinetic prediction
Pharmacokinetics in mice = format: in vivo; settings: female, Swiss outbred, mouse, plasma
Procedure, shortened: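 Single-dose PK in female Swiss outbred mice or male beagle dogs, dosed IV and orally in a range of formulations. Blood was drawn into anticoagulant tubes and plasma separated by centrifugation. Compound was quantified by LC/MS, typically in 2–6 animals per study, with SD given where n>2.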

P. yoelii DHODH = settings: cited from earlier work
[10] = test system: 9 strains of P. falciparum; experiment: In vitro blood-stage activity on 9 strains of P. falciparum; format: cell-based; settings: Plasmodium falciparum, read-out: EC50 range over all tested strains
Procedure, shortened: (§1)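 SYBR-green growth assay on P. falciparum 3D7 and drug-resistant lines, including chloroquine- and pyrimethamine-resistant parasites, cultured in RPMI-1640 with 0.5% Albumax-II. At least triplicate data per concentration. EC50 from the log(inhibitor) vs response variable-slope (four-parameter) fit by nonlinear least squares, reported with 95% confidence intervals of the fit.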

P. cynomolgi DHODH = P. cynomolgi DHODH (Plasmodium cynomolgi, UniProt K6UE05); experiment: DHODH inhibition, DCIP spectrophotometric assay; format: biochemical
P. falciparum 3D7 [11] = experiment: In vitro killing curves / 48 h growth assay, P. falciparum 3D7 blood stage; format: cell-based
[12] = 7-day repeat dose toxicity study in mice; format: in vivo; settings: highest dose tested, Day 7
Procedure, shortened: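 Mice received the test compound orally once daily at 25–200 mg/kg/day for 7 days in an exploratory (non-GLP) toxicology study. They were monitored daily for clinical signs, body weight and food consumption, with haematology, clinical chemistry and histopathology. Plasma toxicokinetic parameters, including average concentration over the dosing interval, were derived on day 1 and day 7.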

[13] = target: human ether-a-go-go related gene (hERG) K+ channel (Homo sapiens, UniProt Q12809); experiment: hERG patch clamp assay; format: cell-based
Chain of human ether-a-go-go related gene (hERG) K+ channel (Q12809 whole entry): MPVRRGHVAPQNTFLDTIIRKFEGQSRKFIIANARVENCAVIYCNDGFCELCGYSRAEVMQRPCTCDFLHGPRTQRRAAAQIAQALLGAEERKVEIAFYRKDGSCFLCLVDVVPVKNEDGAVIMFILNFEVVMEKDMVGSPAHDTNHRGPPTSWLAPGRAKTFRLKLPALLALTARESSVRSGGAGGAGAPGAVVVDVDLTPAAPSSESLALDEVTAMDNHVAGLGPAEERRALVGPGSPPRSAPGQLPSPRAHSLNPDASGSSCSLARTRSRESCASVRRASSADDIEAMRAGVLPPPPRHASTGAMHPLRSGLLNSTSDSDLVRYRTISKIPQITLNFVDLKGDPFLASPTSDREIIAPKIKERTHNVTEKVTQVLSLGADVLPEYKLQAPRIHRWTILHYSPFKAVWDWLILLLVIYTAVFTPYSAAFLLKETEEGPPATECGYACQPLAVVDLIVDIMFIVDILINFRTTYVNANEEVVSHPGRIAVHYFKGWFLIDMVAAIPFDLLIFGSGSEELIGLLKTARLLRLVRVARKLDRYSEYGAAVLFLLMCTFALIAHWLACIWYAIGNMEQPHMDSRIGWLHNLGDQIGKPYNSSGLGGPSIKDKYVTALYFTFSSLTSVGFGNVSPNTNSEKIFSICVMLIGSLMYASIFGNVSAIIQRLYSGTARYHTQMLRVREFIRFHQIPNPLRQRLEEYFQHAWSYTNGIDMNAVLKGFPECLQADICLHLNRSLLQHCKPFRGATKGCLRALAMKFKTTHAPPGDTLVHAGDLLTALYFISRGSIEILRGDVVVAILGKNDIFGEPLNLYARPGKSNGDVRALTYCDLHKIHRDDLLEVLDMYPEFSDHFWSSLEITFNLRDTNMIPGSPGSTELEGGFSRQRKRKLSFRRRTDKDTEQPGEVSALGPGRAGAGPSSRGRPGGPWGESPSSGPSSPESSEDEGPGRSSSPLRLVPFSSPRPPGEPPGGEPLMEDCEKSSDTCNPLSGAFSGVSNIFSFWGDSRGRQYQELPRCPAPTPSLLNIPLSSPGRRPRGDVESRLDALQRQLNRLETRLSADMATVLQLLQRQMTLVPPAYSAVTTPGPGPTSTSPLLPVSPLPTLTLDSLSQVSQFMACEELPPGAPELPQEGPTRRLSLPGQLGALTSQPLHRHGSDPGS

[14] = test system: P. cynomolgi liver-stage parasites; experiment: P. cynomolgi liver-stage model; format: cell-based
rabbit DHODH = rabbit DHODH (Oryctolagus cuniculus, UniProt G1SWF3); experiment: DHODH inhibition, DCIP spectrophotometric assay; format: biochemical
Chain of rabbit DHODH (G1SWF3 1-395): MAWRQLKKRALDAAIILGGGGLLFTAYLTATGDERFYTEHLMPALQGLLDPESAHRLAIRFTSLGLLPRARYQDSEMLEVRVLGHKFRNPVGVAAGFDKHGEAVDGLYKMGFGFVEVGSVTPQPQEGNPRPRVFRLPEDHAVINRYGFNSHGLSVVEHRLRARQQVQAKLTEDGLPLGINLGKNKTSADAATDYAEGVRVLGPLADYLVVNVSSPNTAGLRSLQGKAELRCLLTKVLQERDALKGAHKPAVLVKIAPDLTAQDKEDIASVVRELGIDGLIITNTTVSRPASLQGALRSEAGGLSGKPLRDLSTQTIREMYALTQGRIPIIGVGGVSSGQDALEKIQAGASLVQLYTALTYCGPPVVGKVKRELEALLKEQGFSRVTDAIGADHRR

CYP2C19 = CYP2C19 (Homo sapiens, UniProt P33261); experiment: Metabolism by individual human CYP enzymes; format: in vitro ADME; settings: CYP2C19 Supersomes
Chain of CYP2C19 (P33261 whole entry): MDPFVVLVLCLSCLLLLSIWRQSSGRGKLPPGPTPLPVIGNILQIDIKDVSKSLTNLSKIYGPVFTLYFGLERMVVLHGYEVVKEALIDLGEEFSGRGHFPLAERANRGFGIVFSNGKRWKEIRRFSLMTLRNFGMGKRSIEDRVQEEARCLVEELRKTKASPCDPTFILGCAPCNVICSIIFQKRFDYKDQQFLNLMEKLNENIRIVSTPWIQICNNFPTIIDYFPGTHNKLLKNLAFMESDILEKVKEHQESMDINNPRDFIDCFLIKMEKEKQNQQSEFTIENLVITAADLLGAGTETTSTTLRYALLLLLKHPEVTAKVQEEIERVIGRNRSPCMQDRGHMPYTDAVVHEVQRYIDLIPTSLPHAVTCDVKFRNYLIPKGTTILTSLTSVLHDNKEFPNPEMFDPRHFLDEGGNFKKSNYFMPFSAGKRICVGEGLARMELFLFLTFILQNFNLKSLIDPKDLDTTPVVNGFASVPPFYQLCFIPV

P. falciparum 3D7 [15] = experiment: Blood-stage phenotype and development by microscopy; format: cell-based; settings: 10xEC50, 48 h
Procedure, shortened: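 Giemsa-stained smears were scored by microscopy, at least 200 cells per condition, for stage arrest and morphology. Standard antimalarials served as controls.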

P. falciparum gametes = experiment: Dual gamete formation assay; format: cell-based
[16] = Plasma protein binding, mouse; format: in vitro ADME
[17] = test system: P. falciparum Dd2 and resistant clones; experiment: microbe, parasite or virus in culture; format: cell-based; settings: Plasmodium falciparum, DD2|DSM265, read-out: DSM265 Dd2 EC50, Dd2/wt
P. falciparum 3D7 [18] = experiment: In vitro P. falciparum 3D7 growth inhibition; format: cell-based; settings: Plasmodium falciparum, 3D7, read-out: P. falciparum 3D7 growth inhibition EC50
Procedure, shortened: as §1

[19] = target: panel of 106 human receptors and ion channels; experiment: Cerep panel of 106 human receptors and ion channels; format: binding
P. falciparum Dd2 = format: cell-based; settings: Dd2, 3xEC50
[20] = 10-day repeat dose toxicity study in dogs; format: in vivo; settings: highest dose tested, Day 1
Procedure, shortened: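 Male beagle dogs were dosed orally every other day in the fed state over a 10-day repeat-dose exploratory (non-GLP) toxicology study. They were monitored daily for clinical signs, body weight and food consumption, with haematology, clinical chemistry and histopathology. Plasma toxicokinetics were taken on day 1 to give Cav, and full toxicokinetics were not collected after the final dose.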

P. berghei DHODH = settings: cited from earlier work
[21] = test system: P. falciparum early stage gametocytes stage III – IV; strain NF54; experiment: Early stage gametocyte assay; format: cell-based
[22] = test system: micronucleated polychromatic erythrocytes; experiment: Oral bone marrow micronucleus test; format: in vivo; settings: male CD1 mice
[23] = determined 24 h after the last dose

## Cc1cc(Nc2ccc(S(F)(F)(F)(F)F)cc2)n2nc(C(C)(F)F)nc2n1 [DSM265, 2-(1,1-difluoroethyl)-5-methyl-[N-[4-(pentafluorosulfanyl)phenyl]1,2,4]triazolo[1,5-a]pyrimidin-7-amine]
CYP enzymes
  CYP induction: did not induce CYP enzymes
[1]
  IC50: > 10000 ng/mL
[2]
  Fraction unbound in assay media: 0.17 ^b
[3]; dog, plasma, oral, 300 mg/kg
  concentration at 24 h: 1300 ng/mL
[3]; oral doses of 30 and 300 mg/kg
  ECGs: within normal limits
[4]; 13 mg/kg/day (6.4 mg/kg b.i.d.), oral, 4 days
  blood concentration 23 h after the last dose, estimate of the MPC: 0.53 µg/mL
[4]; blood converted to plasma with blood to plasma ratio 0.5
  SCID mouse in vivo MPC (plasma): 1.1 ^c μg/mL
[4]; corrected with fraction unbound 0.001
  Unbound SCID mouse in vivo MPC (plasma): 0.0011 µg/mL
[4]; [23]
  ED90: 1.5 mg/kg/12 h
  dose at the MPC: 6.4 mg/kg/12 h
[5]
  mutagenic activity (Ames test): non-mutagenic
Panel of human kinases
  activity against a panel of human kinases: minimal activity
[6]; at 1 or 0.5 Hz
  QT and Tp-e interval: did not cause any significant prolongation
[6]; tested up to 5 μg/mL
  Torsade de Pointes (TdP)-type arrhythmias: no Torsade de Pointes (TdP)-type arrhythmias were observed
[7]
  EC50, gametocytes stages IV–V: no activity
[7]; Plasmodium falciparum, read-out: EC50, gametocytes stages IV–V
  EC50: > 16000 ng/mL
[8]
  degradation in hepatic microsomes and cryopreserved hepatocytes: minimal degradation
[9]
  plasma MPC used for the human dose prediction: 1 to 2 µg/mL
Pharmacokinetics in mice
  half-life: 2 to 4 h
P. yoelii DHODH
  activity against P. yoelii DHODH: poor activity
[10]
  EC50: 1 to 4 ng/mL (≈ 0.00241 to 0.00963 µM)
P. cynomolgi DHODH
  IC50: 12 nM
P. falciparum 3D7 [11]; Plasmodium falciparum, 3D7, 48 h, read-out: P. falciparum 3D7 in vitro growth assay EC50
  EC50: 4.6 ng/mL (≈ 0.0111 µM)
P. falciparum 3D7 [11]; at 1xEC50
  lag-phase prior to parasite killing: 96 h
P. falciparum 3D7 [11]; at 3xEC50 and above
  lag-phase prior to parasite killing: 24 to 48 h
P. falciparum 3D7 [11]; corrected with fraction unbound in 0.5% Albumax II in RPMI-1640
  Unbound in vitro MPC (kill assay): 0.002 µg/mL and 0.0020 µg/mL
P. falciparum 3D7 [11]; minimum parasiticidal concentration = 3xEC50
  P. falciparum 3D7 in vitro MPC (kill assay): 0.014 μg/mL and 0.014 ^a μg/mL
[12]
  average plasma concentration within a dosing interval (Cav): 11700 ng/mL
[13]
  IC50: 1590 to 6980 nM
[14]
  activity against small forms (non-dividing hypnozoite): poor activity
[14]; Plasmodium cynomolgi, read-out: EC50, liver-stage large form (multinucleated schizont)
  EC50: 130 ng/mL (≈ 0.313 µM)
Rabbit DHODH
  IC50: > 98700 nM
CYP2C19
  extent of metabolism: 0.039 μL/min/pmol CYP
P. falciparum 3D7 [15]
  blood-stage phenotype after treatment: arrested parasites in the young trophozoite-stage
P. falciparum gametes
  EC50, dual gamete formation assay: inactive
[16]
  fraction unbound: 0.003
[17]
  EC50: 2.2 ng/mL (≈ 0.0053 µM)
P. falciparum 3D7 [18]
  EC50: 1.8 ng/mL (≈ 0.00433 µM)
[19]
  IC50 values for the full panel: > 4200 ng/mL
P. falciparum Dd2
  MIR, range over two independent studies: 2×10^5–2×10^7 parasites
[20]
  average plasma concentration within a dosing interval (Cav): 16400 ng/mL
P. berghei DHODH
  activity against P. berghei DHODH: poor activity
[21]; Plasmodium falciparum, NF54, read-out: EC50, early stage gametocytes stage III – IV
  EC50: > 420 ng/mL
[21]; strain NF54
  EC50, early stage gametocytes stage III – IV: no activity
[22]
  micronucleated polychromatic erythrocytes: no increase
